Assay [1] relates to OVCAR-5. Put plainly: Growth inhibition of human OVCAR5 cells assessed as cell growth at 10 uM after 48 hrs by MTT assay; values are per cent of control. As to conditions: OVCAR-5, 48 h.
The test system of assay [2] is BT-549. Put plainly: Growth inhibition of human BT549 cells assessed as cell growth at 10 uM after 48 hrs by MTT assay; values are per cent of control. As to conditions: BT-549, 48 h.
The test system of assay [3] is UO-31. Description: Growth of human UO31 cells assessed as cell growth at 10 uM after 48 hrs by MTT assay. As to conditions: UO-31, 48 h. (In general: Formazan colour is commonly taken as a measure of viable cells.)
Assay [4] relates to NCI-H460. Description: Growth inhibition of human NCI-H460 cells assessed as cell growth at 10 uM after 48 hrs by MTT assay; values are per cent of control. As to conditions: NCI-H460, 48 h.
The test system of assay [5] is HCT-116. Description: Growth inhibition of human HCT116 cells assessed as cell growth at 10 uM after 48 hrs by MTT assay; values are per cent of control. As to conditions: HCT-116, 48 h.
In assay [6] the test system is SK-MEL-28. Put plainly: Increase in superoxide level in human SK-MEL-28 cells at 100 uM maintained in Locke's solution after 24 hrs by DHE-based fluorescence assay in absence of GF and glucose. Format: functional, cell-based. The method, boiled down:
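SK-MEL-28 cells held 24 h in Locke's balanced saline without glucose or serum, with or without 100 µM compound; antimycin was the positive control. Cells were PBS-washed and labelled at 37 °C with DHE (10 µmol/L, 1% DMSO) in Locke's containing 5 mmol/L pyruvate for 40 min. They were then iced, trypsinized and read by FACS as MFI of 10,000 cells, autofluorescence-corrected; 3–4 separate experiments.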

The subject of assay [7] is SF-539. Put plainly: Growth inhibition of human SF539 cells assessed as cell growth at 10 uM after 48 hrs by MTT assay; values are per cent of control. As to conditions: SF-539, 48 h.
Assay [8] concerns TK-10. Description: Growth inhibition of human TK10 cells assessed as cell growth at 10 uM after 48 hrs by MTT assay; values are per cent of control. As to conditions: TK-10, 48 h.
In assay [9] the test system is SK-OV-3. Put plainly: Growth inhibition of human SKOV3 cells assessed as cell growth at 10 uM after 48 hrs by MTT assay; values are per cent of control. As to conditions: SK-OV-3, 48 h.
Assay [10] relates to CCRF-CEM. Description: Growth of human CCRF-CEM cells assessed as cell growth at 10 uM after 48 hrs by MTT assay.
Assay [11] has as its system HCT-15. Description: Growth inhibition of human HCT15 cells assessed as cell growth at 10 uM after 48 hrs by MTT assay; values are per cent of control. As to conditions: HCT-15, 48 h.
Assay [12] deals with NCI-H226. Put plainly: Growth of human NCI-H226 cells assessed as cell growth at 10 uM after 48 hrs by MTT assay. As to conditions: NCI-H226, 48 h.
Assay [13] has as its system HT-29. Put plainly: Growth inhibition of human HT-29 cells assessed as cell growth at 10 uM after 48 hrs by MTT assay; values are per cent of control. As to conditions: HT-29, 48 h.
Assay [14] deals with SK-MEL-28. Description: Reduction in ATP level in human SK-MEL-28 cells at 100 uM maintained in Locke's solution after 24 hrs by luciferase-based assay in absence of GF and glucose. Format: functional, cell-based. The method, boiled down: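 SK-MEL-28 cells were grown 24 h in Locke's saline lacking glucose and serum, with or without 100 µM compound; antimycin was the positive control. Cellular ATP was released with a somatic-cell releasing reagent, then luciferase/luciferin assay mix was added and bioluminescence read. Mean ± S.E.M. of 10–14 replicates from 3 separate experiments.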

For assay [15], the system named is K562. Description: Growth inhibition of human K562 cells assessed as cell growth at 10 uM after 48 hrs by MTT assay; values are per cent of control. As to conditions: K562, 48 h.
Assay [16] deals with LOX IMVI. Description: Growth inhibition of human LOXIMVI cells assessed as cell growth at 10 uM after 48 hrs by MTT assay; values are per cent of control.
Assay [17] has as its system UACC-62. Description: Growth inhibition of human UACC62 cells assessed as cell growth at 10 uM after 48 hrs by MTT assay; values are per cent of control. As to conditions: UACC-62, 48 h.
The subject of assay [18] is NCI-H522. Description: Growth inhibition of human NCI-H522 cells assessed as cell growth at 10 uM after 48 hrs by MTT assay; values are per cent of control. As to conditions: NCI-H522, 48 h.
Assay [19] has as its system RPMI-8226. Description: Growth inhibition of human RPMI8226 cells assessed as cell growth at 10 uM after 48 hrs by MTT assay; values are per cent of control. As to conditions: RPMI-8226, 48 h.
Assay [20] is described as follows: Growth inhibition of human NCI-ADR-RES cells assessed as cell growth at 10 uM after 48 hrs by MTT assay; values are per cent of control.
The test system of assay [21] is HOP-62. Description: Growth inhibition of human HOP62 cells assessed as cell growth at 10 uM after 48 hrs by MTT assay; values are per cent of control. As to conditions: HOP-62, 48 h.
The test system of assay [22] is T47D. Description: Growth inhibition of human T47D cells assessed as cell growth at 10 uM after 48 hrs by MTT assay; values are per cent of control.
Assay [23] has as its system SK-MEL-5. Description: Growth inhibition of human SK-MEL-5 cells assessed as cell growth at 10 uM after 48 hrs by MTT assay; values are per cent of control. As to conditions: SK-MEL-5, 48 h.

Activity calls are given as the source filed them. The calls are words filed in the database; no cut-off is given here.

On to `c1cncc(-c2cnn[nH]2)c1`, for which the growth, % of control at 10 µM in [1] worked out at 100%; in assay [2], 97.7%; in assay [3] it was 76%; in assay [4] it was 115%; in assay [5], 82.4%; in assay [7] it was 106%. The growth, % of control at 10 µM is 103% in assay [8]; 48% in assay [9]; 24.8% in [10]; 69.2% in assay [11]; 80.6% in [12]; 39.9% in assay [13]. The growth, % of control at 10 µM is 75.2% in [15]; 102% in assay [16]; 90.7% in assay [17]; 101% in assay [18]; 66.9% in assay [19]; 71.3% in [20]. Further, the growth, % of control at 10 µM in assay [21] is 90.9%; in assay [22] it was 102%; in assay [23], 103%. Besides, the result in assay [6] and in assay [14] was Active.

These data come from ChEMBL document CHEMBL2062496, “Identification of a sirtuin 3 inhibitor that displays selectivity over sirtuin 1 and 2” (Eur J Med Chem, 2012).
